Measurements taken from ChEMBL document CHEMBL3817826, “H2S-Donating Doxorubicins May Overcome Cardiotoxicity and Multidrug Resistance” (J Med Chem, 2016).
The source made the active and inactive calls. No cut-off for these calls is given here.

How the values were obtained:
[1] = tested on: U2OS; experiment: Reduction of doxorubicin-mediated ROS accumulation in human U2OS/DX100 cells at 5 uM incubated for 24 hrs by DCFDA-AM probe-based fluorimetrical analysis relative to control; assay type: functional, cell-based
[2] = tested on: U2OS; experiment: Activity at PgP in human U2OS/[…] cells assessed as Vmax for doxorubicin measured per mg of protein incubated for 20 mins by fluorimetrical analysis (reference value: […] +/- […] nmol/min); assay type: cell-based
[3] = tested on: U2OS; experiment: Effect on doxorubicin-mediated cytotoxicity in human U2OS/DX580 cells at 5 uM incubated for 24 hrs LDH release-based spectrofluorimetrical analysis relative to control; assay type: functional, cell-based
Outline: (§1)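 Cells exposed 24 h to 5 μM drug in DMEM with 10% FBS at 37 °C, 5% CO2. Medium spun 12,000 × g 5 min. Cells sonicated in 82.3 mM triethanolamine phosphate-HCl pH 7.6. LDH in medium and lysate followed 6 min at 340 nm. Extracellular LDH reported as % of total dish activity, duplicate, n = 3, mean ± SD.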

[4] = tested on: U2OS; experiment: Increase in doxorubicin-mediated cytotoxicity in human U2OS/DX100 cells at 5 uM incubated for 24 hrs by LDH release-based spectrofluorimetrical analysis relative to control; assay type: functional, cell-based; outline: as §1
[5] = tested on: U2OS; experiment: Increase in doxorubicin accumulation in human U2OS/DX100 cells at 5 uM incubated for 24 hrs by fluorimetrical analysis; assay type: functional, cell-based
[6] = tested on: U2OS; experiment: Increase in doxorubicin-mediated cytotoxicity in human U2OS/DX30 cells at 5 uM incubated for 24 hrs by LDH release-based spectrofluorimetrical analysis relative to control; assay type: functional, cell-based; outline: as §1
[7] = tested on: H9c2; experiment: Cytotoxicity in rat H9c2 cells assessed as reduction in basal ROS level at 5 uM incubated for 24 hrs in presence of hydroxocobalamin by DCFDA-AM probe-based fluorimetrical analysis; assay type: cell-based; conditions: h9c2, 24 h
Outline: (§2)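 H9c2 cells held 24 h with 5 μM drug plus 100 μM hydroxocobalamin, then loaded with 5 μM DCFDA-AM for 30 min at 37 °C. Fluorescence read at 492/517 nm, expressed as nmol ROS/mg protein. Duplicate, n = 3.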

[8] = tested on: H9c2; experiment: Cytotoxicity in rat H9c2 cells at 5 uM incubated for 24 hrs in presence of hydroxocobalamin by LDH release-based spectrofluorimetrical analysis relative to control; assay type: cell-based; conditions: h9c2, 24 h
Outline: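 H9c2 cardiomyocytes given 5 μM drug for 24 h with 100 μM hydroxocobalamin as H2S scavenger. LDH measured at 340 nm over 6 min in medium and lysate. Extracellular activity taken as % of total, duplicate, n = 3.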

[9] = tested on: H9c2; experiment: Cytotoxicity in rat H9c2 cells at 5 uM coincubated with doxorubicin for 24 hrs in presence of hydroxocobalamin by LDH release-based spectrofluorimetrical analysis relative to control; assay type: cell-based; conditions: h9c2, 24 h
[10] = tested on: H9c2; experiment: Reduction of doxorubicin-mediated cytotoxicity in rat H9c2 cells at 5 uM incubated for 24 hrs by LDH release-based spectrofluorimetrical analysis relative to control; assay type: functional, cell-based
[11] = tested on: U2OS; experiment: Reduction of doxorubicin-mediated ROS accumulation in human U2OS/DX580 cells at 5 uM incubated for 24 hrs by DCFDA-AM probe-based fluorimetrical analysis relative to control; assay type: functional, cell-based
[12] = tested on: U2OS; experiment: Increase in doxorubicin accumulation in human U2OS/DX30 cells at 5 uM incubated for 24 hrs by fluorimetrical analysis; assay type: functional, cell-based
[13] = tested on: U2OS; experiment: Reduction of doxorubicin-mediated cytotoxicity in human U2OS cells at 5 uM incubated for 24 hrs by DCFDA-AM probe-based fluorimetrical analysis relative to control; assay type: functional, cell-based
[14] = tested on: H9c2; experiment: Effect on doxorubicin accumulation in rat H9c2 cells at 5 uM incubated for 24 hrs by fluorimetrical analysis; assay type: functional, cell-based
[15] = tested on: U2OS; experiment: Effect on doxorubicin accumulation in human U2OS/DX580 cells at 5 uM incubated for 24 hrs by fluorimetrical analysis; assay type: functional, cell-based
[16] = tested on: U2OS; experiment: Reduction of doxorubicin-mediated ROS accumulation in human U2OS/DX30 cells at 5 uM incubated for 24 hrs by DCFDA-AM probe-based fluorimetrical analysis relative to control; assay type: functional, cell-based
[17] = tested on: H9c2; experiment: Cytotoxicity in rat H9c2 cells at 5 uM incubated for 24 hrs by LDH release-based spectrofluorimetrical analysis relative to control; assay type: cell-based; conditions: h9c2, 24 h; outline: as §1
[18] = tested on: H9c2; experiment: Cytotoxicity in rat H9c2 cells assessed as reduction in basal ROS level at 5 uM incubated for 24 hrs by DCFDA-AM probe-based fluorimetrical analysis; assay type: cell-based; conditions: h9c2, 24 h
Outline: (§3)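 After 24 h at 5 μM, 1×10^6 cells in 0.5 mL PBS were loaded with 5 μM DCFDA-AM for 30 min at 37 °C, spun and resuspended. Fluorescence read at ex 492/em 517 nm, expressed as nmol ROS/mg cell protein. Duplicate, n = 3, mean ± SD.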

[19] = tested on: U2OS; experiment: Cytotoxicity in human U2OS/DX580 cells at 5 uM incubated for 24 hrs by LDH release-based spectrofluorimetrical analysis; assay type: functional, cell-based; outline: as §1
[20] = tested on: H9c2; experiment: Cytotoxicity in rat H9c2 cells assessed as reduction in ROS level at 5 uM incubated for 24 hrs in presence of NAC by DCFDA-AM probe-based fluorimetrical analysis; assay type: cell-based; conditions: h9c2, 24 h
[21] = tested on: H9c2; experiment: Cytotoxicity in rat H9c2 cells assessed as intracellular ROS accumulation at 5 uM incubated for 24 hrs by DCFDA-AM probe-based fluorimetrical analysis relative to control; assay type: cell-based; conditions: h9c2, 24 h; outline: as §3
[22] = target: DNA topoisomerase 2-alpha (Homo sapiens) (UniProt P11388); experiment: Inhibition of human topoisomerase 2-mediated DNA cleavage at 5 uM using supercoiled pHOT1 plasmid as substrate by agarose gel electrophoresis
Sequence of DNA topoisomerase 2-alpha (Homo sapiens) (P11388 whole entry): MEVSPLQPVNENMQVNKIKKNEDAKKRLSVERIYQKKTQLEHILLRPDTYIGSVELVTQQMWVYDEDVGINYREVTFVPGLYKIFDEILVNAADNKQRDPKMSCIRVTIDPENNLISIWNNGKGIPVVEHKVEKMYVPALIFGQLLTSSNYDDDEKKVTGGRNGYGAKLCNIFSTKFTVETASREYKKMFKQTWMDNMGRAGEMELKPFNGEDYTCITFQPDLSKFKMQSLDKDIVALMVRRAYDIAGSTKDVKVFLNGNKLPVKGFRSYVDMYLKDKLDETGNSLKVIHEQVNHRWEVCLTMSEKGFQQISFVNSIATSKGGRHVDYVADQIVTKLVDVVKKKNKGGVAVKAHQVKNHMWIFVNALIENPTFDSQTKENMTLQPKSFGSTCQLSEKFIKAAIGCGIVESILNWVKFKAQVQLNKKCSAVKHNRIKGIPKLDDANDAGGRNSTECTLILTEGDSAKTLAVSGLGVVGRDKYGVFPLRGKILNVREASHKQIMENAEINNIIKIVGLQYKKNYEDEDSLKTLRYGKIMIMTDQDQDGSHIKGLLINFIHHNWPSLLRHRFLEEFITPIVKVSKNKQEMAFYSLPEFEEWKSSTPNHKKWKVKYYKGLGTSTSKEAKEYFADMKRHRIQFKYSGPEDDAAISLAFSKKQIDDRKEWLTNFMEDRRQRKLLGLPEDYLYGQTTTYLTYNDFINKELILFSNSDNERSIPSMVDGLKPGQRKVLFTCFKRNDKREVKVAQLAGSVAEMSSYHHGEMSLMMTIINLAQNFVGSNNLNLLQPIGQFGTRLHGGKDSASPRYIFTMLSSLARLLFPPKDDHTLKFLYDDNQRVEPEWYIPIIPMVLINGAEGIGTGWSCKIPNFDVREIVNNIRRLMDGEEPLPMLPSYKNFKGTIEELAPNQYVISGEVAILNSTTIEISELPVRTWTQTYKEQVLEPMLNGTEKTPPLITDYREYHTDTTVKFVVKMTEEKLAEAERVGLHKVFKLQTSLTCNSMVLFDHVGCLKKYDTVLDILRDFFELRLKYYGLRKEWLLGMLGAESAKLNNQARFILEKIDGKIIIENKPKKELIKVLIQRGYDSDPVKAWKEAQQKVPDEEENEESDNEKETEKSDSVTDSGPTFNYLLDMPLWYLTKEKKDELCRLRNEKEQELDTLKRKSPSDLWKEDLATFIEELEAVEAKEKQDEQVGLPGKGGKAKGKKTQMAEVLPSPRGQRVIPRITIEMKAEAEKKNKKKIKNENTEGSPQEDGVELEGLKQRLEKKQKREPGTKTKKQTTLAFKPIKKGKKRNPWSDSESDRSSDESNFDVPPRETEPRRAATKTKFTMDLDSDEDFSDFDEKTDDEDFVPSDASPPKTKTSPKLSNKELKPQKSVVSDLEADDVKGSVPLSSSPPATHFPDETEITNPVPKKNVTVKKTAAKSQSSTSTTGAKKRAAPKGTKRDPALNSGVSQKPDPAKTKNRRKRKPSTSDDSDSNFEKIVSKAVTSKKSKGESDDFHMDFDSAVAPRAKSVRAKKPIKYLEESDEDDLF

[23] = Drug uptake in human U2OS/DX580 cells at 5 uM incubated for 24 hrs by fluorimetrical analysis; assay type: ADME, cell-based
Outline: (§4)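 Intracellular drug measured after 24 h exposure to 5 μM. Cell lysates read fluorimetrically at ex 475/em 553 nm with cell-free blank subtracted. Converted by calibration curve to nmol drug/mg cell protein. Duplicate, n = 3, mean ± SD.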

[24] = tested on: H9c2; experiment: Cytotoxicity in rat H9c2 cells […] at 5 uM incubated for 24 hrs in presence of dexrazoxane by LDH release-based spectrofluorimetrical analysis relative to control; assay type: cell-based; conditions: h9c2, 24 h
[25] = tested on: H9c2; experiment: Cytotoxicity in rat H9c2 cells assessed as intracellular ROS accumulation at 5 uM incubated for 24 hrs in presence of hydroxocobalamin by DCFDA-AM probe-based fluorimetrical analysis relative to control; assay type: cell-based; conditions: h9c2, 24 h; outline: as §2
[26] = tested on: U2OS; experiment: Cytotoxicity in human U2OS/DX30 cells at 5 uM incubated for 24 hrs by LDH release-based spectrofluorimetrical analysis; assay type: functional, cell-based; outline: as §1
[27] = Drug uptake in human U2OS/DX100 cells at 5 uM incubated for 24 hrs by fluorimetrical analysis; assay type: ADME, cell-based; outline: as §4
[28] = tested on: U2OS; experiment: Induction of intracellular ROS accumulation in human U2OS/DX30 cells at 5 uM incubated for 24 hrs by DCFDA-AM probe-based fluorimetrical analysis relative to control; assay type: functional, cell-based; outline: as §3
[29] = tested on: U2OS; experiment: Induction of intracellular ROS accumulation in human U2OS/DX580 cells at 5 uM incubated for 24 hrs by DCFDA-AM probe-based fluorimetrical analysis relative to control; assay type: functional, cell-based; outline: as §3
[30] = tested on: H9c2; experiment: Drug uptake in rat H9c2 cells at 5 uM incubated for 24 hrs by fluorimetrical analysis; assay type: ADME, cell-based; conditions: h9c2, 24 h; outline: as §4
[31] = Drug uptake in human U2OS/DX30 cells at 5 uM incubated for 24 hrs by fluorimetrical analysis; assay type: ADME, cell-based; outline: as §4
[32] = tested on: H9c2; experiment: Cytotoxicity in rat H9c2 cells at 5 uM incubated for 24 hrs in presence of NAC by LDH release-based spectrofluorimetrical analysis relative to control; assay type: cell-based; conditions: h9c2, 24 h
[33] = tested on: U2OS; experiment: Activity at PgP in human […] cells assessed as Vmax measured per mg of protein incubated for 20 mins by fluorimetrical analysis; assay type: cell-based
Outline: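 U-2OS/DX580 cells exposed 20 min to 0-50 μM drug, washed, intracellular doxorubicin read fluorimetrically; parallel dishes left a further 10 min at 37 °C before reading. Efflux rate (difference, nmol extruded/min/mg cell protein) plotted against initial concentration; Vmax and Km fitted. Means ± SD, n = 3.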

[34] = tested on: U2OS; experiment: Induction of intracellular ROS accumulation in human U2OS cells at 5 uM incubated for 24 hrs by DCFDA-AM probe-based fluorimetrical analysis relative to control; assay type: functional, cell-based; outline: as §3
[35] = tested on: U2OS; experiment: Induction of intracellular ROS accumulation in human U2OS/DX100 cells at 5 uM incubated for 24 hrs by DCFDA-AM probe-based fluorimetrical analysis relative to control; assay type: functional, cell-based; outline: as §3
[36] = tested on: U2OS; experiment: Cytotoxicity in human U2OS/DX100 cells at 5 uM incubated for 24 hrs by LDH release-based spectrofluorimetrical analysis; assay type: functional, cell-based; outline: as §1

O=C(O)c1ccc(-c2ssc(=S)c2-c2ccccc2)cc1
Activity [1]: Active
Vmax [2]: 16 nmol/min/mg
Activity [3]: inactive
Activity [4]: Active
Activity [5]: Active
Activity [6]: Active
Activity [7]: Toxic
Activity [8]: Toxic
Activity [9]: Toxic
Activity [10]: Active
Activity [11]: Active
Activity [12]: Active
Activity [13]: Active
Activity [14]: inactive
Activity [15]: inactive
Activity [16]: Active
Activity [17]: Non-toxic
Activity [18]: Non-toxic

COc1cccc2c1C(=O)c1c(O)c3c(c(O)c1C2=O)C[C@@](O)(C(=O)CO)C[C@@H]3O[C@H]1C[C@H](N)[C@H](O)[C@H](C)O1.Cl [DOXORUBICIN HYDROCHLORIDE]
Activity [19]: inactive
Activity [20]: Non-toxic
Activity [21]: Toxic
inhibition [22]: inactive
Drug uptake [23]: Not Active
Activity [24]: Toxic
Activity [25]: Toxic
Activity [26]: inactive
Drug uptake [27]: Not Active
Activity [28]: inactive
Activity [29]: inactive
Drug uptake [30]: Active
Drug uptake [31]: Not Active
Activity [32]: Non-toxic
Vmax [33]: 24.1 nmol/min/mg
Activity [34]: Active
Activity [35]: inactive
Activity [17]: Toxic
Activity [36]: inactive
